The experiment deals with T1, OR5P3 (Homo sapiens) (UniProt Q8WZ94).
T1 sequence (whole entry): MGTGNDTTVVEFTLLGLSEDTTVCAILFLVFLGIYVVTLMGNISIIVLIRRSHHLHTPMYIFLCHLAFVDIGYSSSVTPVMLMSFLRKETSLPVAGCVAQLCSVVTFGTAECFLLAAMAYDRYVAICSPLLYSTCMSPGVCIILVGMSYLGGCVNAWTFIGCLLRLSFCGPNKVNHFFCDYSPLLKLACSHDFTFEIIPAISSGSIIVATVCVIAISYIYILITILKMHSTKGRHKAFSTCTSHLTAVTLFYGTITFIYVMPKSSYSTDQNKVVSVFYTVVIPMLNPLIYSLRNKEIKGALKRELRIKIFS
The settings on record: stereoisomer not certain. An outline of the steps:
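Each receptor–molecule pair is labelled responsive or non-responsive (inactive) according to whether the original authors judged the measured signal statistically different from baseline. The data were taken from the main text and supplementary material of published papers and checked for typos and inconsistencies. Assay methods differed by source, with transient luciferase assays in mammalian cell lines being common.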
`CCCCCCCCCO`: the “odorant receptor agonist call” value is “inactive”. In the case of `CCCCCCCC(=O)[O-].[H+]`, the “odorant receptor agonist call” value is “inactive”. For `CCCCCCO` the value was “active”; for `CCCCCCCCCC(=O)[O-].[H+]`, “inactive”. Under `CCC(=O)O` stands “inactive”.

The values above are taken from the M2OR odorant receptor database.
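Further: active if original authors judged signal statistically different from baseline.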
